Measurements reported in ChEMBL document CHEMBL3046885, “Toxicity of (+)- and (-)-gossypol to the plant pathogen, Rhizoctonia solani” (2002).
Values joined by “and” are separate entries in the source; they are usually repeats but may differ in a detail not shown here. Equal values may be shown once.

What was measured:
Rhizoctonia solani [1] = assay: Antifungal activity against Rhizoctonia solani J-1 after 4 to 5 days; assay type: functional
Outline: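 Mycelial suspension of strain J-1 (grown 3-4 days at 26-28 °C in potato dextrose broth with rifampicin, macerated in buffered defined medium, pH 6.3, 125 mM glucose). Mixed 1:1 with compound in medium/DMSO; 12 wells per concentration, DMSO controls. Incubated 48 h at 26-28 °C in dark, then plated on PDA and scored visually after 4-5 days. LD100 is the lowest concentration giving no growth. At least three assays.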

Rhizoctonia solani [2] = assay: Antifungal activity against Rhizoctonia solani J-1 after 72 hr by turbimetric assay; assay type: functional; settings: read-out: ED50 (the source's name)
Outline: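 Sieved macerated mycelium of strain J-1 was held 10 h in buffered defined medium (pH 6.3, 125 mM glucose), then mixed 1:1 with compound in medium/DMSO. Ten wells per concentration; DMSO control. Incubated at 26-28 °C in dark. OD750 was read from 72 h, every 12 h, until control OD reached 0.065-0.100. ED50 came from fractional effect versus concentration. Three plates per experiment, at least four experiments.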

Compound	LD100 (Rhizoctonia solani [1]) [µM]	EC50 (Rhizoctonia solani [2]; Rhizoctonia solani, J-1, 72 h) [µM]	EC50 (Rhizoctonia solani [2])
COc1c(C)cc2c3c(c(O)c(O)c(C(C)C)c13)CO2 [DESOXHEMIGOSSYPOL-6-METHYL ETHER]	40	2.52	–
CC1=Cc2cccc(C)c2C(=O)C1=O [O-HIBISCANONE]	27	3.76	–
Cc1cc2c3c(c(O)c(O)c(C(C)C)c3c1)CO2 [DESOXYHEMIGOSSYPOL]	41	3.52	–
Cc1cc(O)c2c(C=O)c(O)c(O)c(C(C)C)c2c1 [HEMIGOSSYPOL]	77	21.4	–
COc1cc(O)c2c(C=O)c(O)c(O)c(C(C)C)c2c1 [HEMIGOSSYPOL-6-METHYL ETHER]	55	13.1	–
Cc1cc2c(C(C)C)c(O)c(O)c(C=O)c2c(O)c1-c1c(C)cc2c(C(C)C)c(O)c(O)c(C=O)c2c1O [GOSSYPOL]	>106	25.1	24.3 µM and 23.9 µM
